In ChEMBL document CHEMBL2163280 (J Med Chem, 2012):
Activity calls are given as the source filed them. No cut-off for these calls is given here.

How the values were obtained:
[1] = target: Acetylcholine receptor; alpha1/beta1/delta/gamma (Homo sapiens) (UniProt P02708+P07510+P11230+Q07001); assay: Agonist activity at alpha1betagammadelta nACHR in human TE671/RD cells by 86Rb+ efflux assay; format: functional, cell-based
[2] = target: Neuronal acetylcholine receptor; alpha4/beta4 (Rattus norvegicus) (UniProt P09483+P12392); assay: Displacement of [3H]epibatidine from rat alpha4beta4 nACHR at 10 uM; format: protein-complex assay
[3] = species: Rattus norvegicus; assay: Displacement of [3H]epibatidine from rat forebrain alpha4beta2* nACHR at 10 uM
[4] = target: Neuronal acetylcholine receptor; alpha3/beta4 (Rattus norvegicus) (UniProt P04757+P12392); assay: Displacement of [3H]epibatidine from rat alpha3beta4 nACHR at 10 uM; format: protein-complex assay
[5] = target: Neuronal acetylcholine receptor; alpha4/beta2 (Rattus norvegicus) (UniProt P09483+P12390); assay: Displacement of [3H]epibatidine from rat alpha4beta2 nACHR at 10 uM; format: protein-complex assay
[6] = target: Neuronal acetylcholine receptor; alpha3/beta2 (Rattus norvegicus) (UniProt P04757+P12390); assay: Displacement of [3H]epibatidine from rat alpha3beta2 nACHR at 10 uM; format: protein-complex assay
[7] = target: Neuronal acetylcholine receptor; alpha2/beta4 (Rattus norvegicus) (UniProt P12389+P12392); assay: Displacement of [3H]epibatidine from rat alpha2beta4 nACHR at 10 uM; format: protein-complex assay
[8] = system: Neuronal acetylcholine receptor alpha2/beta2 rat; assay: Displacement of [3H]epibatidine from rat alpha2beta2 nACHR at 10 uM
[9] = target: Neuronal acetylcholine receptor; alpha4/beta2 (Rattus norvegicus, UniProt P09483+P12390); assay: Displacement of [3H]epibatidine from rat alpha4beta2 nACHR; format: protein-complex assay
[10] = Binding affinity to rat forebrain alpha7* nACHR at 10 uM
[11] = target: Neuronal acetylcholine receptor subunit alpha-7 (Rattus norvegicus, UniProt Q05941); assay: Binding affinity to rat alpha7 nACHR […]
[12] = Inhibition of histamine receptor at 10 uM
[13] = Inhibition of sigma receptor at 10 uM
[14] = Inhibition of opioid receptor at 10 uM
[15] = Inhibition of muscarinic receptor at 10 uM
[16] = Inhibition of adrenergic receptor at 10 uM
[17] = system: Liver microsomes; assay: Drug metabolism in human liver microsomes assessed as unchanged parent compound at 1 to 10 uM; format: ADME, Microsome; settings: TDE = time-dependent effect
Method in brief: (§1)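 Test article incubated with human liver microsomes at 1 and 10 μM. Samples taken at 0, 15, 30 and 60 min, and parent remaining quantified by LC-MS/MS.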

[18] = target: Neuronal acetylcholine receptor; alpha2/beta4 (Rattus norvegicus, UniProt P12389+P12392); assay: Displacement of [3H]epibatidine from rat alpha2beta4 nACHR; format: protein-complex assay
[19] = target: Neuronal acetylcholine receptor; alpha3/beta2 (Rattus norvegicus, UniProt P04757+P12390); assay: Displacement of [3H]epibatidine from rat alpha3beta2 nACHR; format: protein-complex assay
[20] = Displacement of [3H]epibatidine from rat forebrain alpha4beta2* nACHR
[21] = target: Neuronal acetylcholine receptor; alpha4/beta4 (Rattus norvegicus, UniProt P09483+P12392); assay: Displacement of [3H]epibatidine from rat alpha4beta4 nACHR; format: protein-complex assay
[22] = target: T1, Neuronal acetylcholine receptors; alpha-3/beta-4, alpha-5, beta-2 (Homo sapiens) (UniProt P17787+P30926+P32297+P30532); assay: Agonist activity at alpha3beta4alpha5beta2 nACHR in human SH-SY5Y cells at 10 uM by 86Rb+ efflux assay; format: functional, cell-based
T1 sequence (P17787 whole entry, looked up): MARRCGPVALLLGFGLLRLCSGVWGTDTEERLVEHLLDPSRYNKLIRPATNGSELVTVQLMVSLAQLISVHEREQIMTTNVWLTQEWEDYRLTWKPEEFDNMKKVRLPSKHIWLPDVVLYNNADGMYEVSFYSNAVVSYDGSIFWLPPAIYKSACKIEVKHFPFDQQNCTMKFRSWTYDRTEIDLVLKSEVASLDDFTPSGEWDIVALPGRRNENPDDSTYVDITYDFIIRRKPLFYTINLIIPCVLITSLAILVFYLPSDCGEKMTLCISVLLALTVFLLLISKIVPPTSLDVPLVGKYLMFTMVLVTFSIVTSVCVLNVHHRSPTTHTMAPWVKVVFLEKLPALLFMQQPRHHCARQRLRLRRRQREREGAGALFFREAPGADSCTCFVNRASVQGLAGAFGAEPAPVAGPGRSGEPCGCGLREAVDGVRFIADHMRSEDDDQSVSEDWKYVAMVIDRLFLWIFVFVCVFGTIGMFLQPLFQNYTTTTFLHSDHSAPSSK
T1 sequence (P30532 whole entry, looked up): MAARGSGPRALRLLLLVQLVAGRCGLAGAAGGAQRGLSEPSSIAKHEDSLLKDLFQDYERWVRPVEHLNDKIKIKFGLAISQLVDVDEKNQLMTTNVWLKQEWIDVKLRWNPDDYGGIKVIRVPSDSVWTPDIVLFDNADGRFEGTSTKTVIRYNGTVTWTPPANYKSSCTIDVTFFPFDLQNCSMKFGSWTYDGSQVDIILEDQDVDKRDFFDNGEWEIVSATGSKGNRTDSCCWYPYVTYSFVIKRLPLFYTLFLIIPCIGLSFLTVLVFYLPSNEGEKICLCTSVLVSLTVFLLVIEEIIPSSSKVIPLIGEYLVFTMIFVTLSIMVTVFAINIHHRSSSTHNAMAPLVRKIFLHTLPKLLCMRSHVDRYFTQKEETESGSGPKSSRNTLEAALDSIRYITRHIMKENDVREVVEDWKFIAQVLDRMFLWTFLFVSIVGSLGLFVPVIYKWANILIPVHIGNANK
T1 sequence (P30926 whole entry, looked up): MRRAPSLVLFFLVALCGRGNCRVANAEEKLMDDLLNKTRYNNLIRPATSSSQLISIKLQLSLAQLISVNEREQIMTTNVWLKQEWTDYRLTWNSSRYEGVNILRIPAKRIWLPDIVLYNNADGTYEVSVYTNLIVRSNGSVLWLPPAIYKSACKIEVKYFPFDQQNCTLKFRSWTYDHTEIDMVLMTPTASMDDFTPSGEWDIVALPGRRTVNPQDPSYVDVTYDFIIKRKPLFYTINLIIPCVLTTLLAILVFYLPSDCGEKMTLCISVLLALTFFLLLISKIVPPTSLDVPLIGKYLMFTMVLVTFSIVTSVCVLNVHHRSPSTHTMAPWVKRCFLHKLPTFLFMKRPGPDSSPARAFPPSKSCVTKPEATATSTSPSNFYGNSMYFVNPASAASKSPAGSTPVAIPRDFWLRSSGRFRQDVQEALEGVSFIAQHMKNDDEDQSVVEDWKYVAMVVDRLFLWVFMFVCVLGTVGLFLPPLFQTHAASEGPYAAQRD
T1 sequence (P32297 whole entry, looked up): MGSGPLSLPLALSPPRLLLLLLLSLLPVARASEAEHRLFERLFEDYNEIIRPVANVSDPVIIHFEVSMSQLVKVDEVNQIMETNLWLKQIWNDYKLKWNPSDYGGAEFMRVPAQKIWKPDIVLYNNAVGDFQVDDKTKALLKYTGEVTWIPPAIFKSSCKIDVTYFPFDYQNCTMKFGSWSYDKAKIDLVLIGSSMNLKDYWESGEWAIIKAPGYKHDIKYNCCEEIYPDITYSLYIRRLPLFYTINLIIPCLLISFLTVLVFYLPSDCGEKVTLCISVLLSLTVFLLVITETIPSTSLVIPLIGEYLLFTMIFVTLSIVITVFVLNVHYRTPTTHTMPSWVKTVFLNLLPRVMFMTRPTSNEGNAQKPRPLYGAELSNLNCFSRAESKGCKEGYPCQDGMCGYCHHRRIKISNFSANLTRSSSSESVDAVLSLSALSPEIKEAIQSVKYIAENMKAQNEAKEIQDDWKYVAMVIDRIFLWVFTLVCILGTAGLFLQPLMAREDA

[23] = target: T1, Neuronal acetylcholine receptors; alpha-3/beta-4, alpha-5, beta-2 (Homo sapiens); assay: Inhibition of alpha3beta4alpha5beta2 nACHR in human SH-SY5Y cells at 10 uM by 86Rb+ efflux assay; format: cell-based
[24] = system: Mus musculus; assay: Antidepressant activity in BALB/cJ mouse assessed as reduction in immobility at 1 mg/kg, ip measured after 30 mins post drug administration by forced swim test; format: functional, organism-based; set-up: dose 1 mg/kg
Method in brief: (§2)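 Male BALB/cJ mice aged 8–10 weeks; drug given in injectable water by IP injection at 10 mL/kg. Thirty minutes later each mouse was placed in a glass cylinder of water at 23±1 °C, 12 cm deep. Immobility (floating) was scored over a 6 min trial. n = 9–10/group; ANOVA followed by Fisher's PLSD versus vehicle.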

[25] = system: Mus musculus; assay: Antidepressant activity in BALB/cJ mouse assessed as reduction in immobility at 5 mg/kg, ip measured after 30 mins post drug administration by forced swim test; format: functional, organism-based; set-up: dose 5 mg/kg; method in brief: as §2
[26] = system: Mus musculus; assay: Antidepressant activity in BALB/cJ mouse assessed as reduction in immobility at 5 mg/kg, po measured after 30 mins post drug administration by forced swim test; format: functional, organism-based; set-up: dose 5 mg/kg
Method in brief: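 Male BALB/cJ mice aged 8–10 weeks; drug given in injectable water by oral gavage at 10 mL/kg. Thirty minutes later each mouse was placed in water at 23±1 °C, 12 cm deep. Immobility time was recorded over a 6 min trial. n = 9–10/group; ANOVA followed by Fisher's PLSD.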

[27] = Inhibition of GABA receptor at 10 uM
[28] = Inhibition of dopamine receptor at 10 uM
[29] = Inhibition of serotonin receptor at 10 uM
[30] = system: Liver microsomes; assay: Drug metabolism in rat liver microsomes assessed as unchanged parent compound at 1 to 10 uM; format: ADME, Microsome; settings: TDE = time-dependent effect
[31] = target: T2, CYP1A2 (Homo sapiens, UniProt P05177); assay: Inhibition of human liver microsome CYP1A2 using phenacetin as substrate assessed as residual activity at 1 uM; format: ADME; settings: human liver microsomes, probe phenacetin, read-out: Activity
T2 sequence (P05177 whole entry, canonical isoform): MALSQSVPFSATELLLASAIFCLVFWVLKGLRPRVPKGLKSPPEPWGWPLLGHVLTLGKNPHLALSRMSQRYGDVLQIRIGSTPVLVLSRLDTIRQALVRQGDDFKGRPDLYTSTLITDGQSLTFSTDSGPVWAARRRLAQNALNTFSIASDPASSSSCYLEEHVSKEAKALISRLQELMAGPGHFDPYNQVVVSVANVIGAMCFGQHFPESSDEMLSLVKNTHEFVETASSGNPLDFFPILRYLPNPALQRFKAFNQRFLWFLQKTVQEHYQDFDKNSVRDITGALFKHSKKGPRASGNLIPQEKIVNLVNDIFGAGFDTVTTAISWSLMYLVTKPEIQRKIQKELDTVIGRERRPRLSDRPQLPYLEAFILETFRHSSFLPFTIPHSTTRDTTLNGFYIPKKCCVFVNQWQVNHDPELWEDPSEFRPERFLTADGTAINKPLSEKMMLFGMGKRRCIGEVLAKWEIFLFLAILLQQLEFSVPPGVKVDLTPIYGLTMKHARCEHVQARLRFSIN
Method in brief: (§3)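 Human liver microsomes in a high-throughput multiple-CYP assay covering CYP1A2, 2B6, 2C9, 2C19, 2D6 and 3A4. Test compound at 1 and 10 μM; isoform activity expressed as % of control.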

[32] = target: T3, CYP2B6 (Homo sapiens, UniProt P20813); assay: Inhibition of human liver microsome CYP2B6 using bupropion as a substrate assessed as residual activity at 1 uM; format: ADME; settings: human liver microsomes, probe bupropion, read-out: Activity; method in brief: as §3
T3 sequence (P20813 whole entry): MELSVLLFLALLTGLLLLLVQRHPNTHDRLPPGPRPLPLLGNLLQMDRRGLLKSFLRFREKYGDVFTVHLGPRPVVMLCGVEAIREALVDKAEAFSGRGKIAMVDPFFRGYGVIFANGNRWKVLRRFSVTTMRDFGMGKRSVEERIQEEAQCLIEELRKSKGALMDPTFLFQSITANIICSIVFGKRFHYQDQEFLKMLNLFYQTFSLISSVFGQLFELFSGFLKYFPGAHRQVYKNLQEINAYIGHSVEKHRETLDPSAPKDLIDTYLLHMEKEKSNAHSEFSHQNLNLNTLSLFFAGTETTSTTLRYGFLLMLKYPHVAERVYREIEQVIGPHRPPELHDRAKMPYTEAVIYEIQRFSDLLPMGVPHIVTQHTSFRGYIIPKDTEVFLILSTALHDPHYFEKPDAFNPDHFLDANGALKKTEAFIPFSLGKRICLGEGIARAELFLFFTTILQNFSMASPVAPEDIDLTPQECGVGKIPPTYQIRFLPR

[33] = target: T4, CYP2C9 (Homo sapiens, UniProt P11712); assay: Inhibition of human liver microsome CYP2C9 using diclofenac as substrate assessed as residual activity at 1 uM; format: ADME; settings: human liver microsomes, probe diclofenac, read-out: Activity; method in brief: as §3
T4 sequence (P11712 whole entry): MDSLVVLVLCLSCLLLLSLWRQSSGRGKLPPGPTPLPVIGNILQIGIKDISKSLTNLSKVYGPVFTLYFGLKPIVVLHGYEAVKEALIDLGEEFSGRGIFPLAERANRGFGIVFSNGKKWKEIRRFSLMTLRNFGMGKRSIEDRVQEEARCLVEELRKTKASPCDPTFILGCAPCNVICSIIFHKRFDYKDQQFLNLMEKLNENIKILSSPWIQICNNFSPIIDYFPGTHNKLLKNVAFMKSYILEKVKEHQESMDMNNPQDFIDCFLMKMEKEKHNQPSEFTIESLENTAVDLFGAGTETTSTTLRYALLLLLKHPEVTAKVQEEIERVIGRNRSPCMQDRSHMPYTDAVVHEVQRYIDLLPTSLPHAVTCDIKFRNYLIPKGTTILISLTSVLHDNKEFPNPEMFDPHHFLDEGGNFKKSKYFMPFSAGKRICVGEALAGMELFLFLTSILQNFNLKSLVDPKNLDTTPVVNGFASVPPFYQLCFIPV

[34] = target: T5, CYP2C19 (Homo sapiens, UniProt P33261); assay: Inhibition of human liver microsome CYP2C19 using mephenytoin as substrate assessed as residual activity at 1 uM; format: ADME; settings: human liver microsomes, probe mephenytoin, read-out: Activity; method in brief: as §3
T5 sequence (P33261 whole entry): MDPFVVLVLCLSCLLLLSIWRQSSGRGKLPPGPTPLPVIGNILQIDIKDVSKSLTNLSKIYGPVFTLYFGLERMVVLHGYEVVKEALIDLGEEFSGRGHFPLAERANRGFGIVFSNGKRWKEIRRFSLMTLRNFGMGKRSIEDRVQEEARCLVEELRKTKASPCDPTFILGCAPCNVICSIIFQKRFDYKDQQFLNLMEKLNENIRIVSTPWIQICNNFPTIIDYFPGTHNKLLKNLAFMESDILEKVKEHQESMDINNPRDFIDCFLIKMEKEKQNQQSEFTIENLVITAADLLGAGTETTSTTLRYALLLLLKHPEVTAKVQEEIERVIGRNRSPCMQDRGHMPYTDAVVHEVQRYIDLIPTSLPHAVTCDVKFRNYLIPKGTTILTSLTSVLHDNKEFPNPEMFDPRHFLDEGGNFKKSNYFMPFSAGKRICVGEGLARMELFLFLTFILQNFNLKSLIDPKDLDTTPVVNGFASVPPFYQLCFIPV

[35] = target: T6, CYP2D6 (Homo sapiens, UniProt P10635); assay: Inhibition of human liver microsome CYP2D6 using bufuralol as substrate assessed as residual activity at 1 uM; format: ADME; settings: human liver microsomes, probe bufuralol, read-out: Activity; method in brief: as §3
T6 sequence (P10635 whole entry): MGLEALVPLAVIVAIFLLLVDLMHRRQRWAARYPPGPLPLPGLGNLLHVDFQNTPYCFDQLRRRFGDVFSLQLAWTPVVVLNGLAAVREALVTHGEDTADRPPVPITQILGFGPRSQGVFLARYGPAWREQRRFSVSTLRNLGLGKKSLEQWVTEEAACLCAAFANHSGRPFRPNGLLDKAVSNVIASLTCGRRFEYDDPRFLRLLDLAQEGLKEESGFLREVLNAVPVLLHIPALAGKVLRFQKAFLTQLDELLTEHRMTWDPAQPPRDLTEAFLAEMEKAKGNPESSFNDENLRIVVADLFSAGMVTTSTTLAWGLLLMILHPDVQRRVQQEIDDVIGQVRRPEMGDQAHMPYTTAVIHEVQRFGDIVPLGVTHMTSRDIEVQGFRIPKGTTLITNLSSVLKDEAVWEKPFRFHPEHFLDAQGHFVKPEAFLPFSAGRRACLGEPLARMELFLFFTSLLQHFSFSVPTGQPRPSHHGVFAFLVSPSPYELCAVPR

[36] = target: T7, CYP3A4 (Homo sapiens, UniProt P08684); assay: Inhibition of human liver microsome CYP3A4 using testosterone as substrate assessed as residual activity at 1 uM; format: ADME; settings: human liver microsomes, probe testosterone, read-out: Activity; method in brief: as §3
T7 sequence (P08684 whole entry): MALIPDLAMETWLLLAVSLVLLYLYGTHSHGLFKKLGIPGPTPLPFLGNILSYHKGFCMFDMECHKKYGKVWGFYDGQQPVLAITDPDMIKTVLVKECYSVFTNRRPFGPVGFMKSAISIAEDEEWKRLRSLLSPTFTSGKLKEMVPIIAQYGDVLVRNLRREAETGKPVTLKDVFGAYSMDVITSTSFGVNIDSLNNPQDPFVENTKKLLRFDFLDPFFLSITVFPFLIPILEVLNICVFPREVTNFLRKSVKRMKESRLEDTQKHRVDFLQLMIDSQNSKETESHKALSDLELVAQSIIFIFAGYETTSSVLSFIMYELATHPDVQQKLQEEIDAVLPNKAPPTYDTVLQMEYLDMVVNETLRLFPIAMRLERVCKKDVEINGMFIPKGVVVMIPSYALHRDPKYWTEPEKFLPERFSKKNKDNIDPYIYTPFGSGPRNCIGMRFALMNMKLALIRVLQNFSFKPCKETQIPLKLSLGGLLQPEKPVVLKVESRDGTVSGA

[37] = target: T7, CYP3A4; assay: Inhibition of human liver microsome CYP3A4 using midazolam as substrate assessed as residual activity at 1 uM; format: ADME; settings: human liver microsomes, probe midazolam, read-out: Activity; method in brief: as §3
[38] = target: T2, CYP1A2; assay: Inhibition of human liver microsome CYP1A2 using phenacetin as substrate assessed as residual activity at 10 uM; format: ADME; settings: human liver microsomes, probe phenacetin, read-out: Activity; method in brief: as §3
[39] = target: T3, CYP2B6; assay: Inhibition of human liver microsome CYP2B6 using bupropion as substrate assessed as residual activity at 10 uM; format: ADME; settings: human liver microsomes, probe bupropion, read-out: Activity; method in brief: as §3
[40] = target: T4, CYP2C9; assay: Inhibition of human liver microsome CYP2C9 using diclofenac as substrate assessed as residual activity at 10 uM; format: ADME; settings: human liver microsomes, probe diclofenac, read-out: Activity; method in brief: as §3
[41] = target: T5, CYP2C19; assay: Inhibition of human liver microsome CYP2C19 using mephenytoin as substrate assessed as residual activity at 10 uM; format: ADME; settings: human liver microsomes, probe mephenytoin, read-out: Activity; method in brief: as §3
[42] = target: T6, CYP2D6; assay: Inhibition of human liver microsome CYP2D6 using […] as substrate assessed as residual activity at 10 uM; format: ADME; settings: human liver microsomes, probe burfuralol, read-out: Activity; method in brief: as §3
[43] = target: T7, CYP3A4; assay: Inhibition of human liver microsome CYP3A4 using testosterone as substrate assessed as residual activity at 10 uM; format: ADME; settings: human liver microsomes, probe testosterone, read-out: Activity; method in brief: as §3
[44] = target: T7, CYP3A4; assay: Inhibition of human liver microsome CYP3A4 using midazolam as substrate assessed as residual activity at 10 uM; format: ADME; settings: human liver microsomes, probe midazolam, read-out: Activity; method in brief: as §3
[45] = Metabolic stability in human liver microsomes assessed as unchanged parent compound at 1 uM after 60 mins; format: ADME, Microsome; settings: read-out: Stability; method in brief: as §1
[46] = Metabolic stability in human liver microsomes assessed as unchanged parent compound at 10 uM after 60 mins; format: ADME, Microsome; settings: read-out: Stability
Method in brief: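 Test article incubated with human liver microsomes at 1 μM and 10 μM; aliquots taken at 0, 15, 30 and 60 min and analysed by LC-MS/MS for remaining unchanged parent drug.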

[47] = Metabolic stability in rat liver microsomes assessed as unchanged parent compound at 1 uM after 60 mins; format: ADME, Microsome; settings: read-out: Stability
[48] = Metabolic stability in rat liver microsomes assessed as unchanged parent compound at 10 uM after 60 mins; format: ADME, Microsome; settings: read-out: Stability
[49] = Plasma protein binding in human at 0.1 to 10 uM by equilibrium dialysis; format: ADME, cell-free; settings: read-out: PPB (converted)
Method in brief: (§4)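 Equilibrium dialysis against human or mouse plasma, with test compound at 0, 0.1, 1 and 10 μM; results expressed as mean percentage of compound bound to plasma proteins.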

[50] = Plasma protein binding in mouse at 0.1 to 10 uM by equilibrium dialysis; format: ADME, cell-free; settings: read-out: PPB (converted); method in brief: as §4
[51] = target: hERG (KCNH2) (Homo sapiens, UniProt Q12809); assay: Inhibition of human recombinant ERG expressed in HEK293 cells at 10 uM by fluorescence-based membrane potential analysis; format: cell-based; settings: HEK293 cells expressing human recombinant ERG
Method in brief: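 HEK293 cells stably expressing recombinant human hERG, read in a fluorescence-based membrane potential assay. Test compound at 10 μM, compared with a negative control.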

SMILES: Cc1cc(OC[C@@H]2CCN2)no1
- Activity [1]: inactive

SMILES: c1c(OC[C@@H]2CCN2)noc1COCC1CC1
- Activity [2]: < 50%
- Activity [3]: < 50%
- Activity [4]: < 50%
- Activity [5]: < 50%
- Activity [6]: < 50%
- Activity [7]: < 50%
- Activity [1]: inactive
- Activity [8]: < 50%

SMILES: OCc1cc(OC[C@@H]2CCN2)no1
- Activity [1]: inactive

SMILES: OCc1cc(OC[C@@H]2CCN2)on1
- Activity [1]: inactive

SMILES: CCNC(=O)OCc1cc(OC[C@@H]2CCN2)on1
- Activity [1]: inactive

SMILES: COCc1cc(OC[C@@H]2CCN2)no1
- Activity [3]: < 50%
- Activity [7]: < 50%

SMILES: Cc1cc([C@@H]2CCCN2C)on1 [ABT-418]
- Ki [9]: 7.4 nM

SMILES: Cc1cc(OC[C@@H]2CCN2)on1
- Ki [10]: 6790 nM
- Ki [11]: 2890 nM
- inhibition [12]: > 50%
- inhibition [13]: > 50%
- inhibition [14]: > 50%
- inhibition [15]: > 50%
- inhibition [16]: > 50%
- Drug metabolism [17]: tde
- Ki [18]: 311 nM
- Ki [19]: 8.7 nM
- Ki [20]: 12 nM
- Ki [21]: 86 nM
- Activity [1]: inactive
- Efficacy [22]: 120%
- Efficacy [23]: > 70%
- Activity [24]: Active
- Activity [25]: Active
- Activity [26]: Active
- inhibition [27]: > 50%
- inhibition [28]: > 50%
- inhibition [29]: > 50%
- Drug metabolism [30]: tde
- activity at 1 µM [31]: < 70%
- activity at 1 µM [32]: < 70%
- activity at 1 µM [33]: < 70%
- activity at 1 µM [34]: < 70%
- activity at 1 µM [35]: < 70%
- activity at 1 µM [36]: < 70%
- activity at 1 µM [37]: < 70%
- activity at 10 µM [38]: < 70%
- activity at 10 µM [39]: < 70%
- activity at 10 µM [40]: < 70%
- activity at 10 µM [41]: < 70%
- activity at 10 µM [42]: < 70%
- activity at 10 µM [43]: < 70%
- activity at 10 µM [44]: < 70%
- remaining at 1 h, 1 µM [45]: 53.4%
- remaining at 1 h, 10 µM [46]: 67.2%
- remaining at 1 h, 1 µM [47]: 67.5%
- remaining at 1 h, 10 µM [48]: 73.7%
- fraction unbound at up to 10 µM [49]: 0.918
- fraction unbound at up to 10 µM [50]: 0.871
- inhibition at 10 µM [51]: 0%

SMILES: c1ccc(OCc2cc(OC[C@@H]3CCN3)on2)cc1
- Activity [1]: inactive

SMILES: Cc1cc(OC[C@@H]2CCCN2)on1
- Activity [1]: inactive
